For the assay, the target named is plasma kallikrein (pKal) (Homo sapiens, UniProt P03952). Description: cell-free fluorogenic substrate enzyme activity assay with recombinant pKal. The format is biochemical. In a few lines:
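Human recombinant plasma kallikrein was dissolved in deionized water and used with its protein-specific fluorogenic substrate under cell-free conditions. Test compound, at concentrations up to 3000 µg/mL, was incubated with substrate solution for 30 min at 37 °C. Fluorescence was read on a microplate reader. Autofluorescence was subtracted, and relative fluorescence units were normalized to blank samples.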

We go through one compound from publication PMC12222688 (Scientific Reports, 2025).

Each structure is given as a SMILES string.

plasma kallikrein (pKal), sequence (P03952 20-390): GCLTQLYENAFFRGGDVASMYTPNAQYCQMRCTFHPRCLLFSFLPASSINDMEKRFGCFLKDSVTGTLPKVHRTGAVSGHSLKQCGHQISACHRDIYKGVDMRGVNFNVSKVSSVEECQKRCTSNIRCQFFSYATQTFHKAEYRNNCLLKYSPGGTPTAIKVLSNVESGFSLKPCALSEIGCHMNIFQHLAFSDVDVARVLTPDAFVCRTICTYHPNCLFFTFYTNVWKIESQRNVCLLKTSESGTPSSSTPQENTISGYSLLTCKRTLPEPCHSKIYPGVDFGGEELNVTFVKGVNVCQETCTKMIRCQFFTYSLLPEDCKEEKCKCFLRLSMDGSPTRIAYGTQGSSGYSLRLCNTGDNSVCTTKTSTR
plasma kallikrein (pKal), sequence (P03952 391-638): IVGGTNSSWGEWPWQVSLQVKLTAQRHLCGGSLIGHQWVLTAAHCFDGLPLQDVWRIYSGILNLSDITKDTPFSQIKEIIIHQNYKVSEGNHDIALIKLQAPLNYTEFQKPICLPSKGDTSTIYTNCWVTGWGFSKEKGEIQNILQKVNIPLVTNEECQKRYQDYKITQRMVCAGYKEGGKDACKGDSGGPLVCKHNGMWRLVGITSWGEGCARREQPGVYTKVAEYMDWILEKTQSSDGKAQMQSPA

What is called IC50 is the concentration that gives 50% inhibition. As for `C[C@@H]1O[C@@H](O[C@@H]2[C@@H](O)[C@H](OCCc3ccc(O)c(O)c3)O[C@H](CO)[C@H]2OC(=O)/C=C/c2ccc(O)c(O)c2)[C@H](O)[C@H](O)[C@H]1O` [acteoside], the IC50 was 313 µM.
